Source: PubChem BioAssay (several laboratories)
Most compounds without a hit are left out; they make up all but 2% or so of the library.
eIF4H FP inh = human eIF4H binding inhibitors, primary screen, translation initiation inhibitor project, biochemical, uHTS, fluorescence polarization | Eukaryotic translation initiation factor 4H (Homo sapiens), Q15056 | eIF4H fluorescence polarization binding assay | inhibition, % at 35 µM | 290,000 compounds, 0.94% hits;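 also: calls also rest on retests at 20 µM and on dose response follow-up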
DNA FID counter = compounds displacing fluorescent DNA intercalator, primary screen, artefact control for HCV NS3 helicase inhibitor project, biochemical, FID fluorescence; AID 1845, 2009; 290,000 compounds, 0.17% hits; inhibition, % at 7.9 µM; DNA fluorescent intercalator displacement; in the data active = inhibition above about 37%;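 also: 0% = vehicle and 100% = reference compound; higher means more ethidium bromide displaced from hairpin DNA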
core dimer inh = inhibitors of HCV core protein dimerization, primary screen, biochemical, TR-FRET, high-throughput | TR-FRET GST/Flag-core106 dimerization, 1536-well | inhibition, % at 5 µM | 300,000 compounds, 0.33% hits | AID 1899, 2009;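 active = inhibition above the mean of all tested compounds plus 3 SD, set per screening campaign, cut at about 45% in these data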
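Material: Tagged HCV core106 pair (GST and Flag) | Amount: GST-core106 13.5 nM, Flag-core106 17 nM | Medium: KF-containing HEPES buffer, pH 7.45, DTT, CHAPS, BSA | Reagent: Eu donor and XL665 acceptor anti-tag antibodies | Schedule: 4 h at 22.5 °C | Technique: Time-resolved FRET, ex 340 nm, em 617 and 671 nm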
MLLE-PAM2 inh = inhibitors of PABP1 MLLE–PAM2 peptide binding, primary screen, biochemical, fluorescence polarization, FITC-PAM2, GST-MLLE; Polyadenylate-binding protein 1 (Homo sapiens), P11940; inhibition, % at 20 µM; 360,000 compounds, 0.36% hits; in the data active = inhibition above about 35%, passing the limit was not always enough;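 also: plate controls were DMSO wells with GST-MLLE for no effect and wells lacking GST-MLLE protein for full effect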
Target sequence (P11940 whole entry, looked up): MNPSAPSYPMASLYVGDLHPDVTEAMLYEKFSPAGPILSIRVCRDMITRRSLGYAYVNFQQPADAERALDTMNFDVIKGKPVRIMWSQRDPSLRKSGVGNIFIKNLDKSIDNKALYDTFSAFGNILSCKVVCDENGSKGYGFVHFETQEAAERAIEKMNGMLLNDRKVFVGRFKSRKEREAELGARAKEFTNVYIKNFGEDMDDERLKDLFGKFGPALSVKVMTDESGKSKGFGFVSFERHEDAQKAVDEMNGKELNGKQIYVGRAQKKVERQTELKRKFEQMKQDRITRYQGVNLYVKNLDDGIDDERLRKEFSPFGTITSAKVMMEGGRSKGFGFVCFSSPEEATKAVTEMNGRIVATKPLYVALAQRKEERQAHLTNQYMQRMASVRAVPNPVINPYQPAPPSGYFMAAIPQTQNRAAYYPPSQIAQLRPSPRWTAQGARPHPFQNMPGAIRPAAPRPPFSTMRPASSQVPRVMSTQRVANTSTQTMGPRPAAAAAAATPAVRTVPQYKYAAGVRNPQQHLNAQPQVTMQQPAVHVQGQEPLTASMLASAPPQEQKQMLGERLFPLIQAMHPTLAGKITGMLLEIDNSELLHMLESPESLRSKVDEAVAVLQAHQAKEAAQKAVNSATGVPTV
NS3 helicase inh = inhibitors of HCV NS3 helicase, primary screen, biochemical, Cy5 molecular beacon fluorescence | Hepatitis C virus NS3 helicase | NS3 helicase DNA unwinding | inhibition, % at 10.9 µM | 290,000 compounds, 0.56% hits;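 active = inhibition above the mean of all tested compounds plus 3 SD, set per campaign, cut at about 35% in these data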;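 also: 0% = DMSO wells and 100% = thioflavine S control wells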
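System: HCV NS3 helicase fragment; control set: DMSO and thioflavine S; technique: Cy5 fluorescence at 0 and 60 min, beacon hairpin quenching; reagent: beacon DNA duplex substrate plus ATP; replicates: singlicate; schedule: 1 h reaction at 25 °C, ATP-initiated; medium: MOPS buffer pH 6.5 with MgCl2, DTT, Tween20, BSA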
PABP polyA inh = PABP poly(A) RNA binding inhibitors, primary screen, biochemical, fluorescence polarization, uHTS | AID 2014, 2009 | inhibition, % at 35 µM | Polyadenylate-binding protein 1 (Homo sapiens), P11940 | 290,000 compounds, 1% hits;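 also: calls also rest on retests at 20 µM and on dose response follow-up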
Active calls of the source: *; ? = inconclusive; · = no result given; + = active, no number. Unless noted, no rule for the calls is given here.

SMILES	eIF4H FP inh	DNA FID counter	core dimer inh	MLLE-PAM2 inh	NS3 helicase inh	PABP polyA inh
Cc1ccc(SCc2cc(=O)c3c(=O)n(-c4ccccc4)[nH]c3[nH]2)cc1	93	-9	0	17	16	19*
Cc1ccc(F)c(S(=O)(=O)NC(=O)C2(C)CCN2C(=O)c2sccc2C)c1 (stereo unspecified)	·	·	·	-4	·	·
O=C(O)C(Cc1ccc(Cl)cc1)NS(=O)(=O)c1ccc(Cl)cc1 (stereo unspecified)	0	-18	-4	13	13	5
O=C1CCCCC1Sc1nnc(Cc2cccs2)n1CCc1ccccc1 (stereo unspecified)	3	-24	51*	-53	0	2
CCC1=NN(C(=O)c2ccc(Cl)cc2)C(O)(c2ccccc2)C1 (stereo unspecified)	0	-13	1	8	-4	2
O=C(N/N=C/c1ccc(-c2cccc([N+](=O)[O-])c2)o1)c1ccc([N+](=O)[O-])cc1	-3	5	1	10	-1	16
Cc1ccc(N2C(=N)/C(=C3/Nc4ccccc4S3)C(c3ccccc3)C2=O)cc1 (stereo unspecified)	84*	-25	2	4	10	0.6*
O=Cc1coc2ccc3ccccc3c2c1=O	-5	21	5	40*	34	31
O=C(CCl)N1N=C(c2ccco2)CC1c1ccco1 (stereo unspecified)	54*	-8	30	7	28	31*
CCOC(=O)c1c(-c2ccccc2)csc1NC(=O)/C(C#N)=C/c1ccc(O)c(OC)c1	?	-13	8	33	27	+
COC(=O)C(CC(=O)c1ccc(Br)cc1)n1cccn1 (stereo unspecified)	-8	-3	-5	17	3	18
Cn1c(Nc2ccc(Cl)cc2F)nc2cc(-c3ccccc3)sc2c1=O	·	·	·	-4	·	·
CC(C)Cn1c(-c2ccco2)csc1=Nc1cccnc1	-4	-18	50*	4	31	-1
N#C/C(=N\Nc1ccc(S(=O)(=O)N2CCCCC2)cc1)C(N)=S	-5	-22	-6	11	4	-9
Cc1cc(C(=O)CSc2nnc(-c3ccccc3)n2C)c(C)n1C	8	-9	14	5	-2	7
CCOC(=O)N1CCN(Cc2c(O)ccc3ccccc23)CC1	-2	-13	5	40*	-9	2
O=C(N1CCOCC1)N1CCN(C(=O)N2CCOCC2)CC1	·	-2	·	·	-1	·
N#CC1=C(N)C(C#N)(C#N)C(c2ccncc2)C2CN(C(=O)OCc3ccccc3)CC=C12 (stereo unspecified)	75*	-12	4	13	-2	9.4*
CCOc1ccc(NC(=S)N=Nc2c(O)[nH]c3ccccc23)cc1	9	-1	0	38*	-2	-6
O=C(NC1CCCCC1)c1cccc(NC(=O)c2ccccc2Cl)c1	·	·	·	-27	·	·
CC1=NN(c2ccc(Cl)c(C(=O)O)c2)C(=O)/C1=C\c1ccc(-c2ccc(C(=O)O)cc2)o1	52*	-4	·	16	0	11
C=CCN1C=C2C(=O)C(C)(OC(=O)CCC(=O)OC)C(=O)C(Br)=C2C=C1c1ccc(OC)cc1 (stereo unspecified)	95*	·	10	21	·	50*
O=C(CN1CCN(c2nc(-c3ccc(Cl)cc3)cs2)CC1)NCc1ccco1	-2	-12	3	-1	-6	0
Cn1c(=O)c2c(n(C)c1=O)n(C)c(=O)n2C	·	·	·	-9	·	·
O=C(Cn1c(=O)n(Cc2ccco2)c(=O)c2c3c(sc21)CCCCC3)Nc1ccccc1	78*	-36	56*	6	14	56*
SMILES	eIF4H FP inh	DNA FID counter	core dimer inh	MLLE-PAM2 inh	NS3 helicase inh	PABP polyA inh
CN(C)S(=O)(=O)c1ccc(NC(=O)Cn2nc(-c3ccc4c(c3)OCCO4)ccc2=O)cc1	·	·	·	-2	·	·
CC(C)c1ccc(NC(=O)c2ccccc2NC(=O)C2CC=CCC2C(=O)O)cc1 (stereo unspecified)	2	-61	·	-10	13	0
O=c1nc2n(c3sc4c(c13)CCCC4)C(CBr)CS2 (stereo unspecified)	-11	-2	2	40*	6	2
CC(=O)Nc1ccc2c(=O)n(-c3ccccc3)sc2c1	·	·	·	26	·	·
O=C(c1ccc2c(c1)OCO2)C1CCCN(C(=O)NCc2ccccc2)C1 (stereo unspecified)	58*	-14	-3	-1	-2	53*
Cc1cc(C(=O)CSc2nn3c(=O)c(C(C)(C)C)nnc3s2)c(C)n1C	38*	-4	9	-32	15	101*
Cc1cc(C)n2c(Nc3ccc4c(c3)OCCO4)c(-c3ccco3)nc2n1	-3	-17	·	·	60*	8
CC(C)(C)n1cc(S(=O)(=O)c2ccccc2)[nH]c1=O	+	1	-1	4	3	81*
Cc1cccc(-c2nc(CS(=O)CC(=O)N3CC(C)CC(C)C3)c(C)o2)c1 (stereo unspecified)	-6	-50	3	6	-5	-4
Cc1ccc(Cc2cnc(NC(=O)/C(C#N)=C/c3ccc(-c4ccccc4[N+](=O)[O-])o3)s2)cc1	54	-2	35	-12	0	41
C=CCN1CN(S(=O)(=O)c2cccs2)c2nc3ccccc3nc21	82*	2	0	-15	-6	98*
Cc1ccc(NS(=O)(=O)c2ccc(NC(=O)c3ccc(-c4ccccc4)cc3)cc2)c(C)c1	·	0	46*	0	1	·
O=C(NCc1cccnc1)C1Cc2c(-c3ccc(Cl)cc3)ccnc2O1 (stereo unspecified)	·	·	·	-8	·	·
C#CCOCCOCCOCCNc1nc(N2CCN(C(=O)[C@H](CCCCN)n3cc([C@@H](N)C(C)CC)nn3)CC2)nc(N2CCN(C(=O)[C@H](Cc3cc4ccccc4[nH]3)n3cc([C@@H](N)CC(C)C)nn3)CC2)n1 (stereo partly specified)	26	48*	-23	3	-49	47
CCc1c(C)sc(NC(=O)CC#N)c1C#N	74*	-14	30	-16	28	87*
Cc1cc(C)nc(SCC(=O)O)n1	-2	1	-4	10	-6	-6
COCCn1c(SCC(=O)NCC2CCCO2)nc2c(c1=O)SCC2 (stereo unspecified)	12	-5	-16	126*	1	-8
COCCNC(=O)C1CCCN(C(=O)c2cc(-c3cccs3)oc2C)CC1 (stereo unspecified)	·	·	·	1	·	·
CCN(CC)Cc1c(O)c(Cl)cc2c(C)cc(=O)oc12	?	-8	·	41*	5	0
CC(C)C1NC2(C(=O)c3ccccc3C2=O)C2C(=O)N(c3ccc(F)cc3)C(=O)C12 (stereo unspecified)	51*	-10	3	39	10	39*
CC(C)(C)c1ccc2c(c1)OC(C(=O)N/N=C\c1ccncc1)CO2 (stereo unspecified)	-9	-17	1	-6	-1	0
COc1ccc(Cc2noc(=O)[nH]2)cc1	·	·	·	-1	·	·
COc1ccc(/C=C2/NC(=O)N(Cc3ccccc3F)C2=O)cc1OC	?	-7	-2	-3	3	76*
